# Measurements published in ChEMBL document CHEMBL2086239, “Synthesis and biological evaluation of combretastatin-amidobenzothiazole conjugates as potential anticancer agents” (Eur J Med Chem, 2012).
# Active and inactive are the calls of the source. The rule behind the calls is not given here.
# How the values were obtained:
# Format in all cases: functional
# A549 [1] = assay: Cytotoxicity against human A549 cells assessed as inhibition of cell growth at 10 uM after 48 hrs by SRB assay relative to control; conditions: A549, 48 h, read-out: GI
# Procedure, shortened: (§1)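 SRB protein assay in DMEM with 10% FBS at 37 °C, 5% CO2, 100% relative humidity. Cells seeded in 96-well plates, incubated 24 h, then exposed to drug at 10 µM for 48 h and processed per standard protocol. Absorbance read at 560 nm; growth percentage calculated for test wells relative to control wells.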
# IMR-32 = assay: Cytotoxicity against human IMR32 cells after 48 hrs assessed as inhibition of cell growth at 10 uM after 48 hrs by SRB assay relative to control; conditions: IMR-32, 48 h, read-out: GI; procedure, shortened: as §1
# MCF7 [2] = assay: Cytotoxicity against human MCF7 cells after 48 hrs assessed as inhibition of cell growth at 10 uM after 48 hrs by SRB assay relative to control; conditions: MCF7, 48 h, read-out: GI; procedure, shortened: as §1
# PC-3 [3] = assay: Cytotoxicity against human PC3 cells after 48 hrs assessed as inhibition of cell growth at 10 uM after 48 hrs by SRB assay relative to control; conditions: PC-3, 48 h, read-out: GI; procedure, shortened: as §1
# CCRF-CEM = assay: Growth inhibition of human CCRF-CEM cells after 48 hrs by SRB assay
# Procedure, shortened: (§2)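 NCI 60-cell-line screen: after preliminary screening, tested at five dose concentrations on 59 human tumour lines covering leukemia, lung, colon, CNS, melanoma, ovarian, renal, prostate and breast.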
# MOLT-4 = assay: Growth inhibition of human MOLT4 cells after 48 hrs by SRB assay; conditions: MOLT-4, 48 h; procedure, shortened: as §2
# SR = assay: Growth inhibition of human SR cells after 48 hrs by SRB assay
# Procedure, shortened: (§3)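 NCI 60-cell-line panel, five-dose testing after preliminary screen; sulforhodamine B protein assay in DMEM with 10% FBS, 37 °C, 5% CO2, 100% humidity. Cells seeded and incubated 24 h before compound addition, then exposed 48 h. Absorbance read at 560 nm; growth percentage relative to control wells; GI50 taken as concentration giving 50% growth inhibition.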
# A549 [4] = assay: Growth inhibition of human A549 cells after 48 hrs by SRB assay; conditions: A549, 48 h; procedure, shortened: as §2
# EKVX = assay: Growth inhibition of human EKVX cells after 48 hrs by SRB assay; procedure, shortened: as §2
# HOP-62 = assay: Growth inhibition of human HOP62 cells after 48 hrs by SRB assay; conditions: HOP-62, 48 h; procedure, shortened: as §2
# HOP-92 = assay: Growth inhibition of human HOP92 cells after 48 hrs by SRB assay; conditions: HOP-92, 48 h; procedure, shortened: as §2
# NCI-H226 = assay: Growth inhibition of human NCI-H226 cells after 48 hrs by SRB assay; conditions: NCI-H226, 48 h; procedure, shortened: as §2
# NCI-H23 = assay: Growth inhibition of human NCI-H23 cells after 48 hrs by SRB assay; conditions: NCI-H23, 48 h; procedure, shortened: as §2
# NCI-H322M = assay: Growth inhibition of human NCI-H322M cells after 48 hrs by SRB assay; procedure, shortened: as §2
# HCC 2998 = assay: Growth inhibition of human HCC2998 cells after 48 hrs by SRB assay; conditions: HCC 2998, 48 h; procedure, shortened: as §2
# HCT-116 = assay: Growth inhibition of human HCT116 cells after 48 hrs by SRB assay; conditions: HCT-116, 48 h; procedure, shortened: as §2
# HT-29 = assay: Growth inhibition of human HT-29 cells after 48 hrs by SRB assay; conditions: HT-29, 48 h; procedure, shortened: as §2
# KM12 = assay: Growth inhibition of human KM12 cells after 48 hrs by SRB assay; conditions: KM12, 48 h; procedure, shortened: as §2
# SF-295 = assay: Growth inhibition of human SF295 cells after 48 hrs by SRB assay; conditions: SF-295, 48 h; procedure, shortened: as §3
# SNB-75 = assay: Growth inhibition of human SNB75 cells after 48 hrs by SRB assay; conditions: SNB-75, 48 h; procedure, shortened: as §3
# Malme-3M = assay: Growth inhibition of human MALME-3M cells after 48 hrs by SRB assay; procedure, shortened: as §2
# M14 = assay: Growth inhibition of human M14 cells after 48 hrs by SRB assay; conditions: M14, 48 h; procedure, shortened: as §2
# SK-MEL-2 = assay: Growth inhibition of human SK-MEL-2 cells after 48 hrs by SRB assay; conditions: SK-MEL-2, 48 h; procedure, shortened: as §3
# SK-MEL-28 = assay: Growth inhibition of human SK-MEL-28 cells after 48 hrs by SRB assay; conditions: SK-MEL-28, 48 h; procedure, shortened: as §3
# OVCAR-5 = assay: Growth inhibition of human OVCAR5 cells after 48 hrs by SRB assay; conditions: OVCAR-5, 48 h; procedure, shortened: as §2
# OVCAR-4 = assay: Growth inhibition of human OVCAR4 cells after 48 hrs by SRB assay; conditions: OVCAR-4, 48 h; procedure, shortened: as §2
# OVCAR-8 = assay: Growth inhibition of human OVCAR8 cells after 48 hrs by SRB assay; conditions: OVCAR-8, 48 h; procedure, shortened: as §2
# NCI/ADR-RES = assay: Growth inhibition of human NCI/ADR-RES cells after 48 hrs by SRB assay; procedure, shortened: as §2
# SK-OV-3 = assay: Growth inhibition of human SKOV3 cells after 48 hrs by SRB assay; conditions: SK-OV-3, 48 h; procedure, shortened: as §3
# 786-0 = assay: Growth inhibition of human 786-0 cells after 48 hrs by SRB assay; conditions: 786-0, 48 h; procedure, shortened: as §2
# A498 = assay: Growth inhibition of human A498 cells after 48 hrs by SRB assay; conditions: A498, 48 h; procedure, shortened: as §2
# SN12C = assay: Growth inhibition of human SN12C cells after 48 hrs by SRB assay; procedure, shortened: as §3
# TK-10 = assay: Growth inhibition of human TK10 cells after 48 hrs by SRB assay; conditions: TK-10, 48 h; procedure, shortened: as §3
# PC-3 [5] = assay: Growth inhibition of human PC3 cells after 48 hrs by SRB assay; conditions: PC-3, 48 h; procedure, shortened: as §2
# DU-145 = assay: Growth inhibition of human DU145 cells after 48 hrs by SRB assay; conditions: DU-145, 48 h; procedure, shortened: as §2
# MCF7 [6] = assay: Growth inhibition of human MCF7 cells after 48 hrs by SRB assay; conditions: MCF7, 48 h; procedure, shortened: as §2
# MDA-MB-231 = assay: Growth inhibition of human MDA-MB-231 cells after 48 hrs by SRB assay; conditions: MDA-MB-231, 48 h; procedure, shortened: as §2
# Hs-578T = assay: Growth inhibition of human Hs578T cells after 48 hrs by SRB assay; procedure, shortened: as §2
# BT-549 = assay: Growth inhibition of human BT549 cells after 48 hrs by SRB assay; conditions: BT-549, 48 h; procedure, shortened: as §2
# T47D = assay: Growth inhibition of human T47D cells after 48 hrs by SRB assay; procedure, shortened: as §3
# MDA-MB-468 = assay: Growth inhibition of human MDA-MB-468 cells after 48 hrs by SRB assay; conditions: MDA-MB-468, 48 h; procedure, shortened: as §2
# MCF7 [7] = assay: Cell cycle arrest in human MCF7 cells assessed as accumulation at G1 phase at 4 uM after 24 hrs by FACS analysis (reference value: 58.33%)
# MCF7 [8] = assay: Cell cycle arrest in human MCF7 cells assessed as accumulation at S phase at 4 uM after 24 hrs by FACS analysis (reference value: 6.79%)
# SW-620 = assay: Growth inhibition of human SW620 cells after 48 hrs by SRB assay; conditions: SW-620, 48 h; procedure, shortened: as §3
compound,measurement,setting,value
COc1ccc2nc(NC(=O)COc3cc(/C=C\c4cc(OC)c(OC)c(OC)c4)ccc3OC)sc2c1,inhibition of growth at 10 µM,A549 [1],45%
same,inhibition of growth at 10 µM,IMR-32,73%
same,inhibition of growth at 10 µM,MCF7 [2],53%
same,inhibition of growth at 10 µM,PC-3 [3],33%
same,GI50,CCRF-CEM,3.87 µM
same,GI50,MOLT-4,3.87 µM
same,GI50,SR,3.69 µM
same,GI50,A549 [4],5.19 µM
same,GI50,EKVX,5.11 µM
same,GI50,HOP-62,23 µM
same,GI50,HOP-92,6.28 µM
same,GI50,NCI-H226,4.51 µM
same,GI50,NCI-H23,3.91 µM
same,GI50,NCI-H322M,inactive
same,GI50,HCC 2998,7.34 µM
same,GI50,HCT-116,3.7 µM
same,GI50,HT-29,3.34 µM
same,GI50,KM12,3.12 µM
same,GI50,SF-295,1.84 µM
same,GI50,SNB-75,1.91 µM
same,GI50,Malme-3M,inactive
same,GI50,M14,4.33 µM
same,GI50,SK-MEL-2,4.07 µM
same,GI50,SK-MEL-28,4.41 µM
same,GI50,OVCAR-5,5.89 µM
same,GI50,OVCAR-4,5.31 µM
same,GI50,OVCAR-8,5.28 µM
same,GI50,NCI/ADR-RES,2.3 µM
same,GI50,SK-OV-3,4.69 µM
same,GI50,786-0,7.52 µM
same,GI50,A498,3.5 µM
same,GI50,SN12C,5.75 µM
same,GI50,TK-10,7.54 µM
same,GI50,PC-3 [5],4.45 µM
same,GI50,DU-145,2.04 µM
same,GI50,MCF7 [6],2.88 µM
same,GI50,MDA-MB-231,5.4 µM
same,GI50,Hs-578T,4.15 µM
same,GI50,BT-549,21.2 µM
same,GI50,T47D,4.03 µM
same,GI50,MDA-MB-468,2.29 µM
same,Activity,MCF7 [7],62.81%
same,Activity,MCF7 [8],7.12%
same,GI50,SW-620,5.1 µM
